Experimental data reported in ChEMBL document CHEMBL1649381, “Domino approach to 2-aroyltrimethoxyindoles as novel heterocyclic combretastatin A4 analogues” (Eur J Med Chem, 2011).

Legend:
B16 = assay: Cytotoxicity against mouse B16 cells assessed as reduction in cell viability after 48 hrs by MTT assay; assay type: functional, cell-based; conditions: B16, 48 h
Procedure, shortened: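 B16 cells kept in DMEM with 2 mM L-glutamine, 10% FBS, penicillin/streptomycin at 37 °C, 5% CO2. After 48 h exposure, MTT was read at 562 nm with background subtracted. IC50 is the mean of three independent experiments.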

[1] = Inhibition of tubulin polymerization by DAPI fluorescent assay
Procedure, shortened: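 Tubulin (97% pure, 1 mg/ml final) in PME buffer (100 mM PIPES, 1 mM MgSO4, 2 mM EGTA) with DAPI and graded compound, colchicine as internal control. Preincubated 45 min at room temperature, then polymerization started by adding 1 mM GTP. Run 2 h at 37 °C with fluorescence excitation at 360 nm. IC50 taken from a semi-log plot of % inhibition against concentration.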

HCT-116 = assay: Antiproliferative activity against human HCT116 cells after 72 hrs by MTS assay; assay type: functional, cell-based; conditions: HCT-116, 72 h
Procedure, shortened: (§1)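 Cells grown in RPMI 1640 with 10% fetal calf serum, streptomycin and fungizone at 37 °C, 5% CO2. MTS reagent was added for 2 h and absorbance read at 490. IC50 is the concentration giving 50% growth inhibition.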

HCT-15 = assay: Antiproliferative activity against human HCT15 cells after 72 hrs by MTS assay; assay type: functional, cell-based; conditions: HCT-15, 72 h; procedure, shortened: as §1
HT-29 = assay: Antiproliferative activity against human HT-29 cells after 72 hrs by MTS assay; assay type: functional, cell-based; conditions: HT-29, 72 h; procedure, shortened: as §1

SMILES | IC50 [1] | IC50 (HCT-116) | IC50 (HCT-15) | IC50 (HT-29) | IC50 (B16)
COc1ccc(C(=O)c2cc3cc(OC)c(OC)c(OC)c3[nH]2)cc1F | 20 µM | – | – | – | > 50 µM
COc1ccc(C(=O)c2cc3c(OC)c(OC)c(OC)cc3[nH]2)cc1 | 9 µM | 4.2 µM | 0.45 µM | 1.24 µM | > 50 µM
COc1ccc(/C=C\c2cc(OC)c(OC)c(OC)c2)cc1O [COMBRETASTATIN A4] | 0.27 µM | 0.001 µM | 0.001 µM | 0.013 µM | 0.005 µM
COc1cc2[nH]c(C(=O)c3ccc(C)cc3)cc2c(OC)c1OC | 4 µM | 2.8 µM | 0.61 µM | 1.09 µM | 10 µM
COc1ccc(C(=O)c2cc3c(OC)c(OC)c(OC)cc3[nH]2)cn1 | 15 µM | – | – | – | > 50 µM
COc1cc2cc(C(=O)/C=C/c3ccccc3)[nH]c2c(OC)c1OC | 18 µM | – | – | – | 33 µM
COc1cc2[nH]c(C(=O)c3ccccc3)cc2c(OC)c1OC | > 20 µM | – | – | – | 45 µM
COc1cc2cc(C(=O)c3ccccc3)[nH]c2c(OC)c1OC | 9 µM | > 50 µM | > 50 µM | > 50 µM | > 50 µM

More lines, main results first:

IC50 [1] | IC50 (HCT-116) | IC50 (HCT-15) | IC50 (HT-29) | SMILES | IC50 (B16)
> 20 µM | – | – | – | COc1ccc(C(=O)c2cc3c(OC)c(OC)c(OC)cc3[nH]2)cc1F | 16 µM
> 20 µM | > 50 µM | > 50 µM | > 50 µM | COc1cc2cc(C(=O)c3ccc(C)cc3)[nH]c2c(OC)c1OC | 10 µM
> 20 µM | – | – | – | COc1cc2[nH]c(C(=O)/C=C/c3ccccc3)cc2c(OC)c1OC | 16 µM
12 µM | – | – | – | COc1ccc(C(=O)c2cc3cc(OC)c(OC)c(OC)c3[nH]2)cc1 | > 50 µM
18 µM | – | – | – | COc1ccc(C(=O)c2cc3cc(OC)c(OC)c(OC)c3[nH]2)cn1 | > 50 µM
10 µM | 2 µM | 0.32 µM | 0.99 µM | COc1cc2[nH]c(C(=O)c3ccc(C)c(N)c3)cc2c(OC)c1OC | 36 µM
